Source: PubChem BioAssay (several laboratories)
An excerpt weighted towards active compounds, which were near 0.72% of everything screened.
GSK3 alpha inh: inhibitors of human GSK-3 alpha kinase | P49840 | ADP-Glo luminescence, 60 min | inhibition, % at 10 µM | 0.1% of 320,000 active | AID 2650;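 active = more than half of replicates show inhibition above 20%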;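 also: GST-tagged GSK-3 alpha with peptide substrate and 25 µM ATP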
STK33 inh: human STK33 kinase inhibition; Q9BYT3; purified STK33, MBP phosphorylation, ADP-Glo luminescence; inhibition, % at 10 µM; 0.073% of 320,000 active;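 active = inhibition at or above 25%, using the most active replicate where run in duplicate; inactive = inhibition below 25%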
PolyA inhibitor: yeast polyadenylation inhibition | S. cerevisiae SKY197-pL101 polyadenylation reporter, beta-gal luminescence; efflux-impaired pdr1/pdr3 knockout yeast; score 100 = 6 SD above DMSO | activity score, % at 12 µM | 0.02% of 300,000 active;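 active = lowest replicate activity score at least 50, where 100 means six control SD above control mean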;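 also: yeast exposed to compound for 9 h at 30 °C; higher score means more reporter readthrough which indicates perturbed polyadenylation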
AI-2 QS mod: modulates the Vibrio harveyi AI-2 quorum sensing system. Vibrio harveyi JMH597 AI-2 luminescence/OD600 ratio, 9 h; hits give low values; strain lacks LuxN and CqsS sensors; 0 = neutral-control median. activity change, % at 7.5 µM. 0.4% of 300,000 active. AID 2094; in the data active = activity change below about -75%, passing the limit was not always enough;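 also: luminescence divided by OD600 gain over 9 h not by final OD600 alone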
GSK3beta inhib: blocks human GSK3beta kinase activity. P49841. GST-GSK3beta kinase, ADP-Glo luminescence, 60 min; hits give low values. activity score (negative = inhibition), % at 10 µM. 0.038% of 300,000 active;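 active = more than half of replicate wells score below -50%, meaning over 50% inhibition versus plate controls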
Target sequence (P49841 whole entry, looked up): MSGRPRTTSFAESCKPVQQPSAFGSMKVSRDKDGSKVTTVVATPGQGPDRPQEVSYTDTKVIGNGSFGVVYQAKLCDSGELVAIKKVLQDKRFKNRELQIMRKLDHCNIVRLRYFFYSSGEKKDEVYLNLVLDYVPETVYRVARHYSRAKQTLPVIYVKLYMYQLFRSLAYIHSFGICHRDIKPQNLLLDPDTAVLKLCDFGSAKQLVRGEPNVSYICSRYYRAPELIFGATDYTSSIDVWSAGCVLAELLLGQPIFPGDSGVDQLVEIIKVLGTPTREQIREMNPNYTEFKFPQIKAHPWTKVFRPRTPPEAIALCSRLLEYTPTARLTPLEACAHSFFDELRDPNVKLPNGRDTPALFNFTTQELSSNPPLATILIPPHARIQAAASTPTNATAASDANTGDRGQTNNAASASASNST
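test system = GST-tagged human GSK3beta kinase, cell-free | reagent = 25 µM ATP with peptide substrate | dosing = one dose of 10 µM per compound | schedule = 60 min reaction, RT | detection = luminescent ADP-Glo measurement of ADP formed | control set = DMSO neutral wells and GW8510 at 20 µM as positive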
Yeast superoxide: lowers age-related superoxide in aged yeast cells | 0.18% of 330,000 active | AID 2690 | superoxide response (% of plate mean), % at 10 µM | S. cerevisiae aged cells, superoxide DHE fluorescence; hits give low values;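 active = superoxide response under a set limit, about three screen SD below normal, cut at about 65% in these data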;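 also: yeast aged for seven days with compound at 30 °C before DHE staining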
Numbers stand for hits; – = inactive; · = no result shown.

SMILES	GSK3 alpha inh	STK33 inh	PolyA inhibitor	AI-2 QS mod	GSK3beta inhib	Yeast superoxide
Cc1cc(-c2n[nH]c(=S)n2/N=C/c2cccc(O)c2)n[nH]1	·	–	–	–	–	65
O=C(CNC(=O)c1cccc(F)c1)N/N=C/c1ccc([N+](=O)[O-])s1	–	–	–	-148	–	–
Cc1ccc(Cl)cc1NC(=O)COC(=O)CSc1ccccc1	–	–	·	·	·	–
O=C(Cc1ccccc1)N/N=C/c1cccs1	–	–	–	–	–	–
Oc1ccc(-c2nc3ncccn3c2Nc2ccc3c(c2)OCO3)cc1	53	–	–	–	–	–
CCN(CC)C(=O)c1ccc2nc3ccccc3nc2c1	·	–	–	–	–	37
O=c1[nH][nH]c(C(F)(F)F)c1C=NCc1cccs1	–	–	–	–	–	–
CCCCCc1c(O)nc(SCCN2CCOCC2)[nH]c1=O	–	–	–	–	–	–
CCCCCCCCNC(=S)NCCN1CCCCC1	·	·	–	–	–	·
NC1CCN(c2c(F)cc3c(=O)c(C(=O)O)cn(C4CC4)c3c2Cl)C1 (stereo not given)	–	–	–	-88	–	–
CC(=O)COC(=O)C1=NN(c2ccccc2)C(=O)CC1	–	–	–	–	–	–
CC(OC(=O)CNC(=O)c1ccc2ccccc2c1)C(=O)N(C)C1CCCCC1 (stereo not given)	–	–	–	–	–	–
CCN(CC)C(CNC(=O)CSc1nnnn1-c1ccc(C)c(C)c1)c1ccco1 (stereo not given)	–	–	·	·	·	64
O=C(Nc1sccc1C(=O)N1CCOCC1)c1cccnc1	54	–	–	–	–	–
CCCc1nnc(NC(=O)CN2C(=O)c3ccccc3C2=O)s1	–	–	–	–	–	–
CC(C)c1ccc(N(CC(=O)NC2CCCCC2)C(=O)CCC(=O)Nc2ccccn2)cc1	–	–	–	–	–	–
COc1cc(SC)ccc1C(=O)Nc1ccc(OCC(=O)N2CCOCC2)cc1	·	·	–	–	–	·
O=C(NNC(=S)NC(=O)c1cccnc1)c1ccc(Cl)cc1	–	–	–	-93	–	–
O=C(NC(c1ccccc1)c1ccccc1)c1ccc(CO)cc1	–	–	–	–	–	–
CCCn1nc(NC(=O)C(C)(C)C)c2cc3cc(OC)ccc3nc21	66	–	–	–	–	–
CCN(CC)C(=O)[C@H]1C[C@H](CC(=O)NCCCn2ccnc2)C(=O)N2CCc3c([nH]c4cc(CCC(=O)N(C)C)ccc34)[C@]12C	·	·	·	·	·	–
COc1ccc(C(=O)c2sc(Nc3ccccc3F)nc2N)cc1	56	–	–	–	–	–
COc1ccc2nc3c(cc2c1)c(NC(=O)c1cccs1)nn3CC(C)C	73	–	–	–	-92	–
O=C(NCCCN1CCOCC1)c1ccc2c(c1)N(Cc1c(F)cccc1Cl)C(=O)CS2	–	–	–	–	–	–
COc1ccc(F)c(CN2CCC(n3nccc3NC(=O)CCCc3ccccc3)CC2)c1	–	–	–	-95	–	–
SMILES	GSK3 alpha inh	STK33 inh	PolyA inhibitor	AI-2 QS mod	GSK3beta inhib	Yeast superoxide
N#Cc1c(-c2ccccc2Cl)c2c([nH]c1=O)-c1ccccc1OC2	55	–	–	–	–	–
CC1CC(=O)Nc2ccccc2N1C(=O)Cn1cnc2ccccc2c1=O (stereo not given)	–	–	·	·	·	–
Cc1ccccc1C(=O)N/N=C/c1ccc([N+](=O)[O-])s1	–	–	–	-76	–	–
COC(=O)c1nnn(-c2nonc2N)c1CN1CCc2ccccc21	64	–	–	–	–	–
COc1ccc(S(=O)(=O)N2CCC3(CC2)OCCN3S(=O)(=O)c2cccs2)cc1OC	–	–	–	–	–	–
CCCNCC1COc2ccccc2O1 (stereo not given)	–	–	–	–	-52	–
COc1ccc(/C=N/NC(=O)Cn2ccnc2C)cc1OC	–	–	–	–	–	–
CCN(C(=O)COC(=O)c1ccccc1NCCO)c1cccc2ccccc12	·	·	–	–	–	–
O=C(CSc1nnc(NC(=O)c2c(F)cccc2F)s1)NC1CCCCC1	–	–	–	–	–	–
CCS(=O)(=O)N1CCN=C1SCc1cccnc1	–	–	–	–	–	–
Cc1cc(O)c(C=O)c2c1C(=O)Oc1c(CO)c(O)c3c(c1O2)C(O)OC3=O (stereo not given)	–	57	·	·	·	–
Cc1ccc(C)c(OCC(O)CNC2CCCC2)c1 (stereo not given)	–	–	–	–	–	–
